The results in this text go back to ChEMBL document CHEMBL4334471, “Discovery of 1,8-disubstituted-[1,2,3]triazolo[4,5-c]quinoline derivatives as a new class of Hippo signaling pathway inhibitors” (Bioorg Med Chem Lett, 2019).

In experiment [1] the target is Ribosomal protein S6 kinase alpha-4 (Homo sapiens) (UniProt O75676). As to the kind of experiment: Inhibition of recombinant human MSK2 (2 to end residues) assessed as residual activity at 10 uM using GRPRTSSFAEGKK as substrate incubated for 40 mins in presence of [gamma-33ATP by scintillation counting based radiometry assay relative to control.
In experiment [2] the target is Aurora kinase B (Homo sapiens) (UniProt Q96GD4). As to the kind of experiment: Inhibition of recombinant full length human Aurora B assessed as residual activity at 10 uM using AKRRRLSSLRA as substrate incubated for 40 mins in presence of [gamma-33ATP] by scintillation counting based radiometry assay relative to control.
The target of experiment [3] is Transcriptional coactivator YAP1 (Homo sapiens) (UniProt P46937). The experiment in a line: Induction of YAP nuclear translocation in human A549 cells at 10 uM incubated for 8 hrs by immunofluorescence based confocal microscopy. The experiment is classed as cell-based. In short, it runs like this:
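A549-CTGF reporter cells were treated for 8 h at 10 µM, with 0.1% DMSO as vehicle control. Cells were then fixed, permeabilized and probed with anti-YAP antibody. DAPI stained the nuclei, and YAP localization was imaged by immunofluorescence.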

For experiment [4], the target named is Mitogen-activated protein kinase 14 (Homo sapiens) (UniProt Q16539). As to the kind of experiment: Inhibition of recombinant human full length SAPK2a assessed as residual activity at 10 uM using myelin basic protein as substrate incubated for 40 mins in presence of [gamma33P]ATP by scintillation counting based radiometry assay relative to control.
The target in experiment [5] is Protein kinase C theta type (Homo sapiens) (UniProt Q04759). The experiment in a line: Inhibition of recombinant full length human PKCtheta assessed as residual activity at 10 uM using histone H1 as substrate incubated for 40 mins in presence of [gamma33P]ATP by scintillation counting based radiometry assay relative to control.
The species entered for the next experiment is Homo sapiens. As to the kind of experiment: Inhibition of recombinant full length human PRAK R291E mutant assessed as residual activity at 10 uM using KKLRRTLSVA as substrate incubated for 40 mins in presence of [gamma33P]ATP by scintillation counting based radiometry assay relative to control.
For experiment [6], the target named is Macrophage-stimulating protein receptor (Homo sapiens) (UniProt Q04912). As to the kind of experiment: Inhibition of recombinant human Ron (983 to end residues) assessed as residual activity at 10 uM using GGMEDIYFEFMGGKKK as substrate incubated for 40 mins in presence of [gamma33P]ATP by scintillation counting based radiometry assay relative to control.
Experiment [7] has as its target Protein kinase C zeta type (Homo sapiens) (UniProt Q05513). As to the kind of experiment: Inhibition of recombinant human PKCzeta (2 to end residues) assessed as residual activity at 10 uM using ERMRPRKRQGSVRRRV as substrate incubated for 40 mins in presence of [gamma33P]ATP by scintillation counting based radiometry assay relative to control.
For experiment [8], the target named is Tyrosine-protein kinase ABL1 (Homo sapiens) (UniProt P00519). As to the kind of experiment: Inhibition of human ABL1 (27 to end residues) at 10 uM using EAIYAAPFAKKK as substrate incubated for 40 mins in presence of [gamma-33ATP] by scintillation counting based radiometry assay relative to control. Details: scale not given: the % may be the effect or the level left.

Experiment [9] concerns the target NUAK family SNF1-like kinase 1 (Homo sapiens) (UniProt O60285). As to the kind of experiment: Inhibition of recombinant human ARK5 (2 to end residues) assessed as residual activity at 10 uM using KKKVSRSGLYRSPSMPENLNRPR as substrate incubated for 40 mins in presence of [gamma-33ATP] by scintillation counting based radiometry assay relative to control.
Experiment [10] concerns the target Activin receptor type-1 (Homo sapiens) (UniProt Q04771). The experiment in a line: Inhibition of human ALK2 (147 to end residues) assessed as residual activity at 10 uM using casein as substrate incubated for 40 mins in presence of [gamma-33ATP] by scintillation counting based radiometry assay relative to control.
Experiment [11] concerns the target Tyrosine-protein kinase ITK/TSK (Homo sapiens) (UniProt Q08881). As to the kind of experiment: Inhibition of human Itk (352 to 617 residues) assessed as residual activity at 10 uM using myelin basic protein as substrate after 40 mins by [gamma-33ATP] radiometric assay relative to control.
Experiment [12] concerns the target Serine/threonine-protein kinase SIK1 (Homo sapiens) (UniProt P57059). As to the kind of experiment: Inhibition of recombinant human SIK (1 to 281 residues) assessed as residual activity at 10 uM using AMARAASAAALARRR as substrate incubated for 40 mins in presence of [gamma33P]ATP by scintillation counting based radiometry assay relative to control.
Experiment [13] deals with Serine/threonine-protein kinase BRSK1 (Homo sapiens) (UniProt Q8TDC3). The experiment in a line: Inhibition of recombinant human BRSK1 ( 2 to end residues) assessed as residual activity at 10 uM using KKKVSRSGLYRSPSMPENLNRPR substrate incubated for 40 mins in presence of [gamma-33ATP] by scintillation counting based radiometry assay relative to control.
Experiment [14] addresses CDK3/Cyclin E (Homo sapiens) (UniProt P24864+Q00526). As to the kind of experiment: Inhibition of recombinant full length human CDK3/CyclinE assessed as residual activity at 10 uM using Histone H1 as substrate incubated for 40 mins in presence of [gamma-33ATP] by scintillation counting based radiometry assay relative to control. The class given is protein-complex assay.

Experiment [15] deals with Serine/threonine-protein kinase SBK1 (Homo sapiens) (UniProt Q52WX2). As to the kind of experiment: Inhibition of recombinant full-length human SBK1 assessed as residual activity at 10 uM using KKLRRTLSVA as substrate incubated for 120 mins in presence of [gamma33P]ATP by scintillation counting based radiometry assay relative to control.
Experiment [16] has as its target Serine/threonine-protein kinase 32B (Homo sapiens) (UniProt Q9NY57). The experiment in a line: Inhibition of recombinant human full length STK32B assessed as residual activity at 10 uM using casein as substrate incubated for 40 mins in presence of [gamma33P]ATP by scintillation counting based radiometry assay relative to control.
Experiment [17] deals with Cytoplasmic tyrosine-protein kinase BMX (Homo sapiens) (UniProt P51813). The experiment in a line: Inhibition of recombinant full length human BMX assessed as residual activity at 10 uM using poly(Glu, Tyr) 4:1 as substrate incubated for 40 mins in presence of [gamma-33ATP] by scintillation counting based radiometry assay relative to control.
Experiment [18] concerns the target [Pyruvate dehydrogenase (acetyl-transferring)] kinase isozyme 4, mitochondrial (Homo sapiens) (UniProt Q16654). As to the kind of experiment: Inhibition of recombinant human full length PDHK4 assessed as residual activity at 10 uM using KKKYHGHSMSDPGVSYRT as substrate incubated for 40 mins in presence of [gamma33P]ATP by scintillation counting based radiometry assay relative to control.

The target in experiment [19] is Protein kinase C beta type (Homo sapiens) (UniProt P05771). As to the kind of experiment: Inhibition of recombinant human PKCbeta1 (2 to end residues) assessed as residual activity at 10 uM using histone H1 as substrate incubated for 40 mins in presence of [gamma33P]ATP by scintillation counting based radiometry assay relative to control.
The subject of experiment [20] is Serine/threonine-protein kinase D1 (Homo sapiens), Q15139 [UNDEFINED MUTATION]. As to the kind of experiment: Inhibition of recombinant full-length human PKCmu R135A mutant assessed as residual activity at 10 uM using KKLNRTLSVA as substrate incubated for 40 mins in presence of [gamma33P]ATP by scintillation counting based radiometry assay relative to control.

The source made the active and inactive calls. The calls are words filed in the database; no cut-off is given here.

Sequence of Serine/threonine-protein kinase 32B (Homo sapiens) (Q9NY57 whole entry): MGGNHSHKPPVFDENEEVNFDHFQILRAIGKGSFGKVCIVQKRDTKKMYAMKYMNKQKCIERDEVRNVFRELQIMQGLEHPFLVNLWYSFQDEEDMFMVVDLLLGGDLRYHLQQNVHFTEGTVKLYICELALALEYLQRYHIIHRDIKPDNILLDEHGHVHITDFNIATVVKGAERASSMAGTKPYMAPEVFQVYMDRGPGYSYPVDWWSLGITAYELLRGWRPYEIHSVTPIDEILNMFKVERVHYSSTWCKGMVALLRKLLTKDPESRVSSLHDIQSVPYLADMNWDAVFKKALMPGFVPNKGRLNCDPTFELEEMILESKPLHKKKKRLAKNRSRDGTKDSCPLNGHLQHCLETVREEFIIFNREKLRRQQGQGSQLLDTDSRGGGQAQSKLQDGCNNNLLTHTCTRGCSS
Sequence of Activin receptor type-1 (Homo sapiens) (Q04771 whole entry, the tested form may be a part): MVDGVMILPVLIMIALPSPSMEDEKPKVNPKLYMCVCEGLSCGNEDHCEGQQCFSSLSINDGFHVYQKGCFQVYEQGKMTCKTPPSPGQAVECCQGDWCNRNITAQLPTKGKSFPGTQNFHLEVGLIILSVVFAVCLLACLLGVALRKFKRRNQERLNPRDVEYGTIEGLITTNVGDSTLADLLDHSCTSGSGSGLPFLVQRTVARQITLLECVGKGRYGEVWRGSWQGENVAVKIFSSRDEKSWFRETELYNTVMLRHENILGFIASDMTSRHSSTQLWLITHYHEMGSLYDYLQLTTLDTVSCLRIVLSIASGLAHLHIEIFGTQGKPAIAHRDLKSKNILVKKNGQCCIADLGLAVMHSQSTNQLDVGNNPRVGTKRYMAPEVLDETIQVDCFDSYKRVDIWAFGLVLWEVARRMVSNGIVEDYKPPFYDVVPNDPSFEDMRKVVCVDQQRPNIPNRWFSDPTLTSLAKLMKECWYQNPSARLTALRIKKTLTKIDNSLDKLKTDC
Sequence of Protein kinase C theta type (Homo sapiens) (Q04759 whole entry, looked up): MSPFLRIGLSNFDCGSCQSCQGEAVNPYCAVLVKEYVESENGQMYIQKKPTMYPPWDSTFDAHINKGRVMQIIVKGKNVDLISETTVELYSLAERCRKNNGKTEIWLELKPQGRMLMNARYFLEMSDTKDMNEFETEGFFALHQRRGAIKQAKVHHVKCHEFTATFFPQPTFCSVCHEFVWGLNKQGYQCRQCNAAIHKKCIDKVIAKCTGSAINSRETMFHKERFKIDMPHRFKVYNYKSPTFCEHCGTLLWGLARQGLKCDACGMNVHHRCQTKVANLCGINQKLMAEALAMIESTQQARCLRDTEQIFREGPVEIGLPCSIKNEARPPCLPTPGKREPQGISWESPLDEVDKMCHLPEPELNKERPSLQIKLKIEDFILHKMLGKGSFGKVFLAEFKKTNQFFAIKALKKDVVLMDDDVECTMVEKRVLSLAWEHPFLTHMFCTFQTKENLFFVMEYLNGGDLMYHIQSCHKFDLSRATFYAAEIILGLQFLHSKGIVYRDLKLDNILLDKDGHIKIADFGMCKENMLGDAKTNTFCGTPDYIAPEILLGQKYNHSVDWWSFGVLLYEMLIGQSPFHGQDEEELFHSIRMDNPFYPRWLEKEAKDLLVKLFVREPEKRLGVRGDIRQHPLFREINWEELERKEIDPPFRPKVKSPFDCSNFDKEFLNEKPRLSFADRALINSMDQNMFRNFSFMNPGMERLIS
Sequence of Ribosomal protein S6 kinase alpha-4 (Homo sapiens) (O75676 whole entry, looked up): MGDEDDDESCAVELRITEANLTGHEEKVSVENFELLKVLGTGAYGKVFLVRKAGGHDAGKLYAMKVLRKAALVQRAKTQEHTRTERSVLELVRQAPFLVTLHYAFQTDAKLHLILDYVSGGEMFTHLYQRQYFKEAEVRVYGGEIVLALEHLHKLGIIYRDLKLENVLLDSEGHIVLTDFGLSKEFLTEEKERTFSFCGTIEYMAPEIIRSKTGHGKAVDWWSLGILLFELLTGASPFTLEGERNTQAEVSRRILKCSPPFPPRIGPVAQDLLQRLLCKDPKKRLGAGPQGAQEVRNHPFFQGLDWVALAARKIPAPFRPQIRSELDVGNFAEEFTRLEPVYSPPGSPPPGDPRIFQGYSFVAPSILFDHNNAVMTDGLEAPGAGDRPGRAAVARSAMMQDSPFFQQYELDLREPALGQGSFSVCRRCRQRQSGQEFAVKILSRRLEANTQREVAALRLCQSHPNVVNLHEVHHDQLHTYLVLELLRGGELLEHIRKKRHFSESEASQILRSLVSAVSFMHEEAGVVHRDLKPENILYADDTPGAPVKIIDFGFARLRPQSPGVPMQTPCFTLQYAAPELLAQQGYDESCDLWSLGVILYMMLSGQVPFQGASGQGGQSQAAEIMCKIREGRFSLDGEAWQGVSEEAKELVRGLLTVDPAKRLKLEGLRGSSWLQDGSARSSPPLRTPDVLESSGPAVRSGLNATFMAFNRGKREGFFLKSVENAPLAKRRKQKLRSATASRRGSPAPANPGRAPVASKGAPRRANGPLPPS
Sequence of Tyrosine-protein kinase ABL1 (Homo sapiens) (P00519 whole entry): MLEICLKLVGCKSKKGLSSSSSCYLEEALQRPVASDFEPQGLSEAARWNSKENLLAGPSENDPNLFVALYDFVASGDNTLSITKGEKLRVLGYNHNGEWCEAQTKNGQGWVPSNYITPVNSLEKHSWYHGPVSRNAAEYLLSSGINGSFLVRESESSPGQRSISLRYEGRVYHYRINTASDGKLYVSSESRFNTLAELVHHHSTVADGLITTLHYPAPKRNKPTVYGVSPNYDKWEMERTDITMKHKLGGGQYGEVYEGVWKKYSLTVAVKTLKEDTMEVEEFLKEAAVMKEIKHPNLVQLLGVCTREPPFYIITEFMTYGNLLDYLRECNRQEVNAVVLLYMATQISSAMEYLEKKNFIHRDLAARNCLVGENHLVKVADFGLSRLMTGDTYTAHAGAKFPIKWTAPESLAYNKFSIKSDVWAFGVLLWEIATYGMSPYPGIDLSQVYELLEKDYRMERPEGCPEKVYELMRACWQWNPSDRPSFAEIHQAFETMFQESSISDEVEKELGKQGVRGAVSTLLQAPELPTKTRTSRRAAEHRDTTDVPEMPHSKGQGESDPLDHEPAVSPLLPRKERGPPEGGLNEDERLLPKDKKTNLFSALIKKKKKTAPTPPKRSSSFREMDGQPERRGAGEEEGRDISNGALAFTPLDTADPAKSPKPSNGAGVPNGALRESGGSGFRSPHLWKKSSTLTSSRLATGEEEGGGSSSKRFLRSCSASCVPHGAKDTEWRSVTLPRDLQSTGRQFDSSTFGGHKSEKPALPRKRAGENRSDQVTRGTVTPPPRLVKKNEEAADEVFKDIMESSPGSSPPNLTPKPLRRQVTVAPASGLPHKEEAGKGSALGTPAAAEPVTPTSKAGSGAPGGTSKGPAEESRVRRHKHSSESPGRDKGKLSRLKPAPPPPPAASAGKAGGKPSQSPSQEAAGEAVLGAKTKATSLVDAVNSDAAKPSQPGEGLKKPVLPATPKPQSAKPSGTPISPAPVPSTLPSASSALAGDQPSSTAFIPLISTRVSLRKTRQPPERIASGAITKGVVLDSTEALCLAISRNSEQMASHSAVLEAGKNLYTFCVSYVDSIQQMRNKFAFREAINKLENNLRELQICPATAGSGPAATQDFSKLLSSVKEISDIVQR
Sequence of Aurora kinase B (Homo sapiens) (Q96GD4 whole entry): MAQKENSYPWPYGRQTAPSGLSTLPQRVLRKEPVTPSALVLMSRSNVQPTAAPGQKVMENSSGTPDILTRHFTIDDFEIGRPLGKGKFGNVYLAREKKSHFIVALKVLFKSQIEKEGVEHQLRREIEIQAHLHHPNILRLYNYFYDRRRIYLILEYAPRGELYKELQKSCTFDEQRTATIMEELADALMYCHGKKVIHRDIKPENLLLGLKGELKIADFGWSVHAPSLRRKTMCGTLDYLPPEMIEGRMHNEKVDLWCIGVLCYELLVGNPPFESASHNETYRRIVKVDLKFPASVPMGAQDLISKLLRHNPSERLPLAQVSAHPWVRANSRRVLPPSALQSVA
Sequence of Transcriptional coactivator YAP1 (Homo sapiens) (P46937 whole entry): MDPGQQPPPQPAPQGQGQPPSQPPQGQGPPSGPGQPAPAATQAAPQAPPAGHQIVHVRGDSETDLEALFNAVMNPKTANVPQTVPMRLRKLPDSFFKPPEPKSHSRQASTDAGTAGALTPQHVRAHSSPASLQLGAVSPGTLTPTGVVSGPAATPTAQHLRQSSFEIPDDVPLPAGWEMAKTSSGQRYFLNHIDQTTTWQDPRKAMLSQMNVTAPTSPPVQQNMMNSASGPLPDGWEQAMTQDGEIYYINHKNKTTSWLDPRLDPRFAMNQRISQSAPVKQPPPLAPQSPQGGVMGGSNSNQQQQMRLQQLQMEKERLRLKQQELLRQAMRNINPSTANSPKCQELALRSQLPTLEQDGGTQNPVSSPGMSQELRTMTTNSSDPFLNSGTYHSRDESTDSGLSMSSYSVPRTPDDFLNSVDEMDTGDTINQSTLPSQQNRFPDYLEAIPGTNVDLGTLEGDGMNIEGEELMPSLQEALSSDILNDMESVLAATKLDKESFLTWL
Sequence of Mitogen-activated protein kinase 14 (Homo sapiens) (Q16539 whole entry): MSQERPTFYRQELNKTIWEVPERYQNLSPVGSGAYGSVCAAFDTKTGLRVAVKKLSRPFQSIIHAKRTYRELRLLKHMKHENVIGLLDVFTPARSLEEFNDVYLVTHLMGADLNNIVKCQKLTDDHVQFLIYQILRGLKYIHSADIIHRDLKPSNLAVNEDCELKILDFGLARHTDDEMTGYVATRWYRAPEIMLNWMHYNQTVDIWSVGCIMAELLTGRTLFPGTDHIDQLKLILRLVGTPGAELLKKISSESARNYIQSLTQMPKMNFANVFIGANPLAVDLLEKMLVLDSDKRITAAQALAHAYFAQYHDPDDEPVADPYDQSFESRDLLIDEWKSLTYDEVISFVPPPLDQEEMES

For `C[C@@H](c1ccccc1)n1nnc2cnc3ccc(-c4cnc5[nH]ccc5c4)cc3c21`, the Activity in experiment [1] came to 58%; in experiment [2], 34%; in experiment [4], 105%; in [5], 70%; in the experiment listed under Homo sapiens it was 87%; in experiment [6], 79%. For the same molecule, the Activity is 84% in experiment [7]; -4% in experiment [8]; 73% in [9]; 88% in experiment [10]; 64% in experiment [11]; 8% in experiment [12]. Further, the Activity was 36% in [13]; 71% in experiment [14]; 113% in experiment [15]; 88% in experiment [16]; 44% in [17]; 69% in experiment [18]. Also, the Activity in experiment [19] was found to be 110%; in [20], 93%. For the same molecule, the result in experiment [3] was Active.
